The source of these data is ChEMBL document CHEMBL1123542, “Alpha-adrenoreceptor reagents. 4. Resolution of some potent selective prejunctional alpha 2-adrenoreceptor antagonists” (J Med Chem, 1986).

SMILES strings stand for the structures. Bounds are passed on as bounds.

In experiment [1] the target is T1, Adrenergic receptor alpha-1 (Rattus norvegicus, UniProt P15823+P23944+P43140).
T1 sequence (P15823 whole entry): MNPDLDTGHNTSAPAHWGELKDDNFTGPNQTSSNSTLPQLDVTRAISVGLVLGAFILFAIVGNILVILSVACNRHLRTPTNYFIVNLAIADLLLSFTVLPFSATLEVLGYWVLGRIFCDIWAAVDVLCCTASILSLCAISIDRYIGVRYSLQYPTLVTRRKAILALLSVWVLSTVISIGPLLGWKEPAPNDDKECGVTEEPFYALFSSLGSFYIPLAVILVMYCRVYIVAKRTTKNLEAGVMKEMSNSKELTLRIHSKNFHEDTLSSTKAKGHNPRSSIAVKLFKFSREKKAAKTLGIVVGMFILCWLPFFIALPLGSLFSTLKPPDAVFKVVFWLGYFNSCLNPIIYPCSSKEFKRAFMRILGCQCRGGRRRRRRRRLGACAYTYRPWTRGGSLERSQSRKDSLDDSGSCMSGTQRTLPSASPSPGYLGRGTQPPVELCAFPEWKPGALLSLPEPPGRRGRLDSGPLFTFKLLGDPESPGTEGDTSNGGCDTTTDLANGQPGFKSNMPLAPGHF
T1 sequence (P23944 whole entry): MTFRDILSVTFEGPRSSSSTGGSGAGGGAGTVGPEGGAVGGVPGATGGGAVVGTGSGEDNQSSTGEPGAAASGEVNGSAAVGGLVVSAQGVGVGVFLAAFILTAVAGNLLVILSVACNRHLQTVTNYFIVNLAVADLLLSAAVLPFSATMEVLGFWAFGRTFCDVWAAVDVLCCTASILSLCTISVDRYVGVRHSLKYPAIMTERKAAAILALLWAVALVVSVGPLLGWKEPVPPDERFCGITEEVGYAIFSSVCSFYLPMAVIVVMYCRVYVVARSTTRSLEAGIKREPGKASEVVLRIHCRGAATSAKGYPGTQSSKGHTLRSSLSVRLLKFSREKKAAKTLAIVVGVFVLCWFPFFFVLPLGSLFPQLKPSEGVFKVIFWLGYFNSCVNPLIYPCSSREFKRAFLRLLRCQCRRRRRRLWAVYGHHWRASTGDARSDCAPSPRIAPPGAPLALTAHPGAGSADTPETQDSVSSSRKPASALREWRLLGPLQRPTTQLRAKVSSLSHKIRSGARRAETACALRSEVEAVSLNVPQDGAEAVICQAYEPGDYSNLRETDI
T1 sequence (P43140 whole entry): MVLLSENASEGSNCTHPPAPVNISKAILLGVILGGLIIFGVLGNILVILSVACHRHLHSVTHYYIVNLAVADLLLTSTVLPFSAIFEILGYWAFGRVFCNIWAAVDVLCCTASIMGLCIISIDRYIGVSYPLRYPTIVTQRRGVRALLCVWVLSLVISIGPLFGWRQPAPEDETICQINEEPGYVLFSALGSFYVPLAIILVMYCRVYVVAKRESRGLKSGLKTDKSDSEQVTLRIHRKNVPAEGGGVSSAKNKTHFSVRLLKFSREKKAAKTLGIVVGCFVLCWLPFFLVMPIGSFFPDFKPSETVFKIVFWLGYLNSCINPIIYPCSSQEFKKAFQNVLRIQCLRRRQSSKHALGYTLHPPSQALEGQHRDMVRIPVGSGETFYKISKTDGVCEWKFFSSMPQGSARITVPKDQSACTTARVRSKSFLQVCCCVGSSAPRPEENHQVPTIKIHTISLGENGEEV
Put plainly: Displacement of [3H]prazosin from alpha-1 adrenergic receptor from rat brain cerebral cortex. In kind it is tissue-based. The method in brief: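 Rat cerebral cortical membranes. Ki (nM) from displacement of saturable [3H]prazosin binding at α1 sites.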

Another experiment has as its system Rattus norvegicus. Put plainly: Compound was evaluated in vivo for the reversal of maximal inhibitory effect of clonidine at 100 ug/kg(iv) in pithed rat vas deferens preparation. In kind it is functional.
In experiment [2] the target is T2, Adrenergic receptor alpha-2 (Rattus norvegicus, UniProt P22086+P19328+P22909).
T2 sequence (P22086 whole entry): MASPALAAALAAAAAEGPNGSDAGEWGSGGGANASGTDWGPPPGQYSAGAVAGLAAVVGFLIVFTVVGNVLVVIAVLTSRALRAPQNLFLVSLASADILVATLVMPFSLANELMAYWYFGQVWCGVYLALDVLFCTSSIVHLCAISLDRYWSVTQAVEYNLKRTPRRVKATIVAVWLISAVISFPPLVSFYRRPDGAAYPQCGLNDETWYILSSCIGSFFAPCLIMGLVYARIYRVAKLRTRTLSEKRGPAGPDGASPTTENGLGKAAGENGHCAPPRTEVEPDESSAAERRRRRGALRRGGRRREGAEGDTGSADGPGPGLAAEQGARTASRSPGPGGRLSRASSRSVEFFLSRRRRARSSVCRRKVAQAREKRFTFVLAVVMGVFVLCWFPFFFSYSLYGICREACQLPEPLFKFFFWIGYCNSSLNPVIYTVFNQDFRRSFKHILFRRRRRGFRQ
T2 sequence (P19328 whole entry): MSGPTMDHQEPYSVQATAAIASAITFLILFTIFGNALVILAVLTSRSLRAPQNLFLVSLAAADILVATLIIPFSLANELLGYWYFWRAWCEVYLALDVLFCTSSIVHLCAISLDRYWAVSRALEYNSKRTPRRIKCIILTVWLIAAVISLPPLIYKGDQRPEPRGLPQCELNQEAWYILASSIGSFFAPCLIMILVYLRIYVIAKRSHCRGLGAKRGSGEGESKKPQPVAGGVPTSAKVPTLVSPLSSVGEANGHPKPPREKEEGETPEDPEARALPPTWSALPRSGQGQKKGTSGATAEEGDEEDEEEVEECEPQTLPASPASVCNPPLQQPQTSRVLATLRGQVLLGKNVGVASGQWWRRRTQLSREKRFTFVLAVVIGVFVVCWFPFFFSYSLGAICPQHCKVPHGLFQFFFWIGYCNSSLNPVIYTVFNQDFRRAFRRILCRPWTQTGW
T2 sequence (P22909 whole entry): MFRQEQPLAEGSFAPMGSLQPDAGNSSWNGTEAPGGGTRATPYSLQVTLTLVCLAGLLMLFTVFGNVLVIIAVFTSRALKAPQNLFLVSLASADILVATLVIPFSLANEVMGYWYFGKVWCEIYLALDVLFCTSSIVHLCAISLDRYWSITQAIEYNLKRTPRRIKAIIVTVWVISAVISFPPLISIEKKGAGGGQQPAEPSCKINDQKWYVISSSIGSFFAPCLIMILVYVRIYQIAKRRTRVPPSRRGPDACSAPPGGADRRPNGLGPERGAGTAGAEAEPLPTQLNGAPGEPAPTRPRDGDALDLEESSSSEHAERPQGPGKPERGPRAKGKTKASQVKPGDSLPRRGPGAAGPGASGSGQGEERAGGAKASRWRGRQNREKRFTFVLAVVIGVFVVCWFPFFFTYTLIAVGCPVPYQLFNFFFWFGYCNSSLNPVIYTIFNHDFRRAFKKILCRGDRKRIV
Put plainly: Displacement of [3H]idazoxan from alpha-2 adrenergic receptor from rat brain cerebral cortex. In kind it is tissue-based. A digest of the protocol:
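Rat cerebral cortical membranes. Ki (nM) from displacement of saturable [3H]idazoxan binding at α2 sites.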

Experiment [3] relates to Alpha-1 adrenergic receptor (Rattus norvegicus). Put plainly: Compound was evaluated for its ability to antagonise the inhibitory activity of phenylephrine, relative to idazoxan at postjunctional alpha-1 adrenergic receptor in rat anococcygeus.
For experiment [4], the system named is Alpha-2 adrenergic receptor (Rattus norvegicus). Put plainly: Compound was evaluated for its ability to antagonise the inhibitory activity of clonidine, relative to idazoxan at prejunctional alpha-2 adrenergic receptor in rat vas deferens.
Experiment [5] concerns the target T3, Adrenergic receptor alpha-1 (Rattus norvegicus) (UniProt P15823+P23944+P43140). Description: Compound was evaluated for the antagonist potency at postjunctional alpha-1 adrenergic receptor in pithed rat diastolic bp test. In kind it is functional. The method in brief:
(§1)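 Pithed rats; iv dose (μg/kg) giving a 2-fold shift (DR2) of the cirazoline dose-response curve on diastolic blood pressure. Separate groups, n = 6 minimum.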

Experiment [6] concerns the target T4, Adenosine receptor A1 (Rattus norvegicus) (UniProt P25099).
T4 sequence (whole entry): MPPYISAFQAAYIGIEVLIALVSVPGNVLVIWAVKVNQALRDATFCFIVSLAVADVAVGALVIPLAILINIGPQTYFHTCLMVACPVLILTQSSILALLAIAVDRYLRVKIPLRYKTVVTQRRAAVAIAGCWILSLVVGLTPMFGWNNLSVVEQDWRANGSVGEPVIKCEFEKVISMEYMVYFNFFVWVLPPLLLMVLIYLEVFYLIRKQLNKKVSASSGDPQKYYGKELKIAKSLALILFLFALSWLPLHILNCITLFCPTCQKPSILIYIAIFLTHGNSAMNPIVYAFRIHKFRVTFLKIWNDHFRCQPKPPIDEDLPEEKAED
Put plainly: Compound was evaluated for its ability to antagonise the inhibitory activity of phenylephrine, relative to idazoxan at postjunctional alpha-1 adrenergic receptor in rat anococcygeus. Type of experiment: functional.

Experiment [7] concerns the target T3, Adrenergic receptor alpha-1 (Rattus norvegicus). Description: Compound was evaluated for the antagonist potency at postjunctional alpha-1 adrenergic receptor in pithed rat diastolic bp test,. Type of experiment: functional. A digest of the protocol: as §1
The target of experiment [8] is Adenosine A2 receptor (Rattus norvegicus) (UniProt P29276+P30543). Description: Compound was evaluated for its ability to antagonise the inhibitory activity of clonidine, relative to idazoxan at prejunctional alpha-2 adrenergic receptor in rat vas deferens. In kind it is functional, tissue-based.

As for `COC1(C2=NCCN2)COc2ccccc2O1` (single isomer, unassigned; (+)) [listing 1 of 2 here], the results for the Ki in experiment [1] and in experiment [2] were 27 nM and 0.36 nM, respectively. The AD50 with Rattus norvegicus came out at 0.00225 mg/kg.

On to `C=C(C)C1(C2=NCCN2)COc2ccccc2O1` (single isomer, unassigned; (+)) [listing 1 of 2 here], for which the inhibitory constant (Ki) in experiment [1] is 46439 nM; in [2], 8734 nM. For the same molecule, the AD50 in the experiment with Rattus norvegicus was more than 14.444 mg/kg.

Take `CC1(C2=NCCN2)COc2ccccc2O1` (single isomer, unassigned; (+)) [listing 1 of 2 here]: the inhibition constant (Ki) in [1] was found to be 285 nM; in experiment [2], 2.4 nM. Besides, the AD50 in the experiment on Rattus norvegicus was found to be 0.0258 mg/kg.

As to `C=C(C)C1(C2=NCCN2)COc2ccccc2O1` (single isomer, unassigned; (+)) [listing 2 of 2 here], the Antagonist potency came out at 0.03 in [3] and 0.0003 in experiment [4].

For the molecule `CC1(C2=NCCN2)COc2ccccc2O1` (single isomer, unassigned; (+)) [listing 2 of 2 here], the Antagonist potency in experiment [3] was 0.09; in experiment [4] it was 1.3.

As for `COC1(C2=NCCN2)COc2ccccc2O1` (single isomer, unassigned; (+)) [listing 2 of 2 here], in [5], the Antagonist potency was found to be 58.9.

Turning to `COC1(C2=NCCN2)COc2ccccc2O1` (single isomer, unassigned; (-)) [listing 1 of 2 here], the results for the Ki in experiment [1] and in experiment [2] were 6763 nM and 256 nM, respectively. Moreover, the AD50 in the experiment on Rattus norvegicus stood at 0.786 mg/kg.

With `CC1(C2=NCCN2)COc2ccccc2O1` (single isomer, unassigned; (-)) [listing 1 of 2 here], the Ki in [1] is 13329 nM; in [2], 487 nM. The AD50 in the experiment with Rattus norvegicus is 2.567 mg/kg.

`CC1(C2=NCCN2)COc2ccccc2O1` (single isomer, unassigned; (-)) [listing 2 of 2 here]: the Antagonist potency in experiment [6] was less than 0.023; in experiment [4], 0.005.

In the case of `COC1(C2=NCCN2)COc2ccccc2O1` (single isomer, unassigned; (-)) [listing 2 of 2 here], in [7], the Antagonist potency stood at 12800.

For `COC1(C2=NCCN2)COc2ccccc2O1` (stereo in doubt; 4) [listing 1 of 2 here], the inhibition constant Ki in experiment [1] was found to be 66 nM; in experiment [2], 0.8 nM. Further, the AD50 in the experiment on Rattus norvegicus turned out to be 0.00268 mg/kg.

`COC1(C2=NCCN2)COc2ccccc2O1` (stereo in doubt; 4) [listing 2 of 2 here]: the Antagonist potency in experiment [5] turned out to be 176.

Consider `CC1(C2=NCCN2)COc2ccccc2O1` (stereo in doubt; 7) [listing 1 of 2 here], for which the Ki in experiment [1] is given as 449 nM; in experiment [2], 4.4 nM. In addition, in the experiment with Rattus norvegicus, the AD50 worked out at 0.0527 mg/kg.

For `CC1(C2=NCCN2)COc2ccccc2O1` (stereo in doubt; 7) [listing 2 of 2 here], the values for the Antagonist potency in [8] and in experiment [3] were 0.67 and 0.28, respectively.

With `C=C(C)C1(C2=NCCN2)COc2ccccc2O1` (stereo in doubt; 10) [listing 1 of 2 here], the Ki in experiment [1] stood at 1794 nM; in experiment [2], 16.3 nM. Further, the AD50 in the experiment with Rattus norvegicus turned out to be 0.0712 mg/kg.

Consider `C=C(C)C1(C2=NCCN2)COc2ccccc2O1` (stereo in doubt; 10) [listing 2 of 2 here], for which the values for the Antagonist potency in experiment [3] and in experiment [4] were 0.07 and 0.4, respectively.

Take `C=C(C)C1(C2=NCCN2)COc2ccccc2O1` (stereo in doubt; 12) [listing 1 of 2 here]: the Ki in experiment [1] is on record as 1473 nM; in experiment [2], 8 nM. The AD50 with Rattus norvegicus turned out to be 0.0539 mg/kg.

Consider `C=C(C)C1(C2=NCCN2)COc2ccccc2O1` (stereo in doubt; 12) [listing 2 of 2 here], for which the Antagonist potency in experiment [3] is 0.6; in [4] it was 0.8.
